# An excerpt weighted towards active compounds, which were near 3.7% of everything screened.
# OX1R antag-1 = blocks the human orexin 1 receptor | O43613 | CHO/OX1R cells, Fluo-8 calcium fluorescence, orexin A | inhibition, % at 5 µM | hit rate 0.43% among 330,000 | AID 434989;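 active means inhibition above its plate's threshold, mean inhibition of all tested compounds on the plate plus 3 SD, cut at about 37% in these data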;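 further: 0% = orexin A challenge wells and 100% = SB-334867-A antagonist wells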
# GPR7 antagonist = antagonists of human GPR7 (neuropeptides B/W receptor 1). hit rate 1.1% among 290,000. inhibition, % at 4.4 µM. P48145. GPR7-expressing cells, fluorescence antagonist assay. AID 1861; in the data active means inhibition above about 16%, passing the limit was not always enough;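 further: cells stimulated with the agonist NPW; 0% = agonist with vehicle and 100% = vehicle without agonist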
# Target sequence (P48145 whole entry, looked up): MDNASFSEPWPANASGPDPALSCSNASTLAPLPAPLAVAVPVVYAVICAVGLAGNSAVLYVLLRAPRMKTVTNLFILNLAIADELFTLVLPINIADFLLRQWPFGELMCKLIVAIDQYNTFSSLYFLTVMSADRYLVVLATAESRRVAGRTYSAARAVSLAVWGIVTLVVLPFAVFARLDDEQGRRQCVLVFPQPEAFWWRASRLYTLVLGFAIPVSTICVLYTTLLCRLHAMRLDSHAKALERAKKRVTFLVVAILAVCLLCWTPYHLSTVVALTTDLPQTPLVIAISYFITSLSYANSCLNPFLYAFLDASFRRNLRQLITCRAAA
# EP2 antag = inhibitors of human EP2 prostaglandin E2 receptor | inhibition, % at 25 µM | hit rate 0.52% among 260,000 | C6 glioma cells expressing human EP2, cAMP TR-FRET; cells stimulated with saturating PGE2 | P43116;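 active means percent inhibition above 40 after rounding to a whole number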;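 further: rat C6 glioma host cells with rolipram phosphodiesterase inhibitor present; the protocol text gives 20 µM as final concentration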
# EP2 modulator = modulators of human EP2 prostaglandin E2 receptor. EP2-expressing cells, cAMP HTRF FRET, PGE2 co-stimulation. induction, % at 25 µM. hit rate 0.83% among 260,000. AID 940;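 active means compounds whose cAMP rise, as percent of the full-agonist control response, exceeds 60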;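 further: rat C6 glioma line stably carrying human EP2 under a CMV promoter; the protocol text gives 20 µM as final concentration; 100% = response of wells given 1 µM PGE2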
# CHO parental Ca = counter-screen for OX1R antagonists: effect in parental CHO cells; parental CHO-K1, ATP-induced calcium, Fluo-8 fluorescence; inhibition, % at 5.6 µM; hit rate 0.63% among 330,000; AID 463079;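 active means inhibition above that plate's mean sample inhibition plus 3 SD, cut at about 26% in these data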;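 further: 0% = ATP-challenged DMSO wells and 100% = DMSO wells without ATP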
#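 Assay system: untransfected parental CHO cell line. Also added: ATP agonist challenge. Dosing: one dose, 5.6 µM nominal. Measured by: Fluo-8 fluorescence. Read-out: % inhibition. Benchmarks: ATP wells versus no-ATP DMSO wells. Repeats: no replicates.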
# OX1R antag-2 = antagonists of human orexin 1 receptor (OX1R). O43613. hit rate 1.8% among 330,000. inhibition, % at 6.6 µM. OX1R-expressing cells, FRET antagonist read-out; in the data active means inhibition mostly above about 38%, no sharp cut-off; inactive means mostly below about 40%;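 further: 0% = agonist challenge alone and 100% = reference antagonist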
# GPR7 antag conf = confirmation of human GPR7 antagonists; inhibition, % at 4.4 µM; GPR7-expressing cells, calcium fluorescence antagonist mode; AID 1952; shares compounds with GPR7 antagonist; hit rate 52% among 2,400; in the data active means inhibition above about 24%;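 further: stimulated with the GPR7 agonist NPW; 0% = agonist plus vehicle and 100% = vehicle alone without agonist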
# MCHR1 antagonist = MCHR1 (human) antagonism in GPR7 counter-screen; shares compounds with GPR7 antagonist; MCHR1-expressing cells, fluorescence antagonist assay; inhibition, % at 4.4 µM; hit rate 62% among 2,400; in the data active means inhibition above about 22%;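 further: 0% = vehicle with agonist and 100% = vehicle without agonist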
# OX1R Ca confirm = confirmation of human orexin 1 receptor antagonists. shares compounds with OX1R antag-1. CHO/OX1R cells, orexin A calcium Fluo-8 fluorescence. inhibition, % at 5 µM. hit rate 38% among 1,100. AID 492963; in the data active means inhibition above about 29%;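 further: 0% = agonist challenge alone and 100% = reference antagonist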
# CHO Ca triplic = counter-screen for OX1R antagonists: effect in parental CHO cells; AID 492965; parental CHO-K1, ATP-induced calcium, Fluo-8 fluorescence; inhibition, % at 5.6 µM; hit rate 9.3% among 1,100; shares compounds with OX1R antag-1;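 active means inhibition above a per-plate limit, the mean inhibition of that plate's test compounds plus 3 SD, cut at about 25% in these data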;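 further: 0% = ATP challenge with DMSO and 100% = DMSO without ATP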
# OX1R HTRF conf = confirmation of human orexin 1 receptor antagonists, HTRF format. shares compounds with OX1R antag-2. OX1R-expressing cells, HTRF antagonist assay. inhibition, % at 6.6 µM. hit rate 49% among 1,800. AID 492964; in the data active means inhibition above about 55%;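 further: CHO cells expressing OX1R stimulated with orexin A at about EC80; 0% = agonist challenge alone and 100% = reference antagonist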
# CHO-K1 HTRF = counter-screen for OX1R antagonists: effect in parental CHO-K1 cells; hit rate 48% among 1,800; shares compounds with OX1R antag-2; HTRF counterscreen; AID 493232; inhibition, % at 6.6 µM; in the data active means inhibition above about 17%;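 further: 0% = agonist challenge with vehicle and 100% = vehicle alone without agonist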
# * hit, by the source's call; . = no result given.
SMILES,OX1R antag-1,GPR7 antagonist,EP2 antag,EP2 modulator,CHO parental Ca,OX1R antag-2,OX1R Ca confirm,CHO Ca triplic,others
c1ccc(-c2nccc(-c3ccc4c(c3)OCO4)n2)cc1,33,1,0,39,-9,90*,13,17,OX1R HTRF conf=84*;CHO-K1 HTRF=8
Cc1ccc(C(=O)N(CC(=O)NC2CCCC2)c2cccc(F)c2)s1,-17,8,.,.,-8,16,.,.,
COc1ccc(Cl)cc1NC(=O)Nc1ccccc1SC,-3,12,14,-46,2,23,.,.,
C/C(=C\C(=O)c1ccccc1)Nc1ccc2c(c1)OCO2,-63,-9,10,23,-8,30,.,.,
O=C(CSc1cn(CCNC(=O)c2ccc3ccccc3c2)c2ccccc12)NCc1ccco1,22,-13,9,-17,13,29,2,-11,
CCn1c(C)csc1=NC(=O)c1ccccc1O,54*,-7,2,-4,-16,95*,42*,11,OX1R HTRF conf=90*;CHO-K1 HTRF=0
CN(CC(=O)Nc1nc2ccccc2s1)S(=O)(=O)c1ccc(Br)cc1,69*,-5,13,-49,19,48*,8,0,OX1R HTRF conf=26;CHO-K1 HTRF=7
COC(=O)[C@@H](Cc1c[nH]c2ccccc12)NC(=O)CCC(=O)c1ccc(Br)cc1,-3,.,.,.,-15,13,.,.,MCHR1 antagonist=14
CC1CCC(NC(=O)COC(=O)CSc2ccc(C(N)=O)cc2[N+](=O)[O-])CC1 (stereo unspecified),-13,.,.,.,1,51,.,.,
CCc1cccc(NC(=O)C2CCCN2S(=O)(=O)c2cccc3cccnc23)c1 (stereo unspecified),87*,7,.,.,-30,89*,50*,-9,OX1R HTRF conf=85*;CHO-K1 HTRF=5
Cc1cccc(NC(=O)c2cc(-c3cc(C)cc(C)c3O)n[nH]2)c1,40,0,.,.,7,64*,17,4,OX1R HTRF conf=69*;CHO-K1 HTRF=13
O=C(CN1c2ccccc2S(=O)(=O)c2ccccc21)NCc1ccc(F)cc1,24,13,.,.,-6,19,3,-8,
COc1ccc(-n2c(Cc3ccccc3)nnc2SCC(N)=O)cc1,.,.,3,-4,.,.,.,.,
CCOc1ccccc1C(=O)Nc1ccc(C(=O)c2ccccc2)cc1,17,-5,.,.,-21,55*,20,3,OX1R HTRF conf=67*;CHO-K1 HTRF=18*
O=C(NCc1n[nH]c(=S)n1-c1cccc(C(F)(F)F)c1)c1ccc(S(=O)(=O)N2CCCCC2)cc1,-11,-2,.,.,-8,9,.,.,
O=C(O)CSc1cc(NS(=O)(=O)c2ccc(Cl)cc2)c2ccccc2c1O,-15,-14,.,.,-10,22,.,.,
CNc1ncnc2c1ncn2[C@@H]1O[C@H](CO)[C@@H](O)[C@H]1O,9,.,.,.,-2,16,.,.,
O=C(CSc1n[nH]c(=O)[nH]c1=O)c1ccc([N+](=O)[O-])cc1,-14,26*,7,-43,-6,134*,.,.,GPR7 antag conf=-4;MCHR1 antagonist=-6;OX1R HTRF conf=56*;CHO-K1 HTRF=80*
Cc1cc(OCC(C)C)ccc1/C(O)=C1/C(=O)C(=O)N(Cc2cccnc2)C1c1ccncc1 (stereo unspecified),-25,-9,29,60,-16,3,.,.,
COc1ccc(CNCCC(c2ccccc2)c2ccc(OC(C)C)cc2)cc1OC (stereo unspecified),-20,26,.,.,-5,5,.,.,
CCCN1C(=O)/C(=C/c2ccc(N3CCOCC3)cc2)NC1=S,26,1,10,-42,24,4,15,19,
O=C(Nc1cccc(Cl)c1)Nc1ccc2c(c1)OCO2,32,-11,6,-9,15,69,9,6,

# Screens from PubChem BioAssay.
